Measurements as given in ChEMBL document CHEMBL3611977, “Synthesis, pharmacological evaluation and docking studies of pyrrole structure-based CB2 receptor antagonists” (Eur J Med Chem, 2015).
The source made the active and inactive calls. The calls are words filed in the database; no cut-off is given here.

Assays:
Cannabinoid receptor 2 [1] = biological target: T1, Cannabinoid receptor 2 (Homo sapiens, UniProt P34972); assay: Displacement of [3H]-CP55940 from human CB2 receptor transfected in HEK293EBNA cell membranes after 90 mins by liquid scintillation counting analysis; parameters: species or system HEK293-EBNA
In short: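 Human CB2-transfected HEK293EBNA membranes (about 0.18 mg/mL protein) in Tris-HCl with EDTA, MgCl₂ and fatty-acid-free BSA, pH 7.4. Compounds were pre-screened at a single concentration, with full curves only if displacement exceeded 50%. Ki from iterative curve fitting, three independent experiments in triplicate.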

Cannabinoid receptor 1 = Cannabinoid receptor 1 (Homo sapiens, UniProt P21554); assay: Displacement of [3H]-CP55940 from human CB1 receptor transfected in HEK293EBNA cell membranes after 90 mins by liquid scintillation counting analysis; parameters: species or system HEK293-EBNA
[2] = biological target: Cannabinoid receptor 2 (Mus musculus) (UniProt P47936); assay: Antagonist/inverse agonist activity at CB2 receptor in mouse BV-2 cells assessed as inhibition of WIN55,212-2-mediated attenuation of LPS-induced PGE2 release at 10 fold Ki after 16 hrs by ELISA immunoassay; type: cell-based
In short: (§1)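 Mouse BV-2 microglia plated at 5 × 10⁵ cells/well on poly-L-ornithine and grown overnight in DMEM with 10% FBS at 37 °C and 5% CO₂. The medium was switched to 1% FBS 1 h before treatment. Cells were then given LPS (E. coli 055:B5) for 16 h, alone or with test compound, and PGE2 release was measured. Data were analysed by one-way ANOVA.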

[3] = biological target: Cannabinoid receptor 2 (Mus musculus) (UniProt P47936); assay: Antagonist/inverse agonist activity at CB2 receptor in mouse BV-2 cells assessed as LPS-induced PGE2 relaese at 10 fold Ki after 16 hrs by ELISA immunoassay; type: cell-based; in short: as §1
Cannabinoid receptor 2 [4] = biological target: T1, Cannabinoid receptor 2; assay: Antagonist/inverse agonist activity at human CB2 receptor transfected in Chem4 cell membranes after 30 mins by [35S]-GTPgammaS binding assay; type: functional
In short: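 Purchased CB2R-containing membranes in 20 mM HEPES with 100 mM NaCl and 10 mM MgCl₂, pH 7.4. Compound was added from 10⁻¹¹ to 10⁻⁵ M together with 30 nM CP55,940 and incubated 30 min at 30 °C. Non-specific signal was defined with unlabelled GTPγS. The reaction was stopped by GF/C filtration with phosphate-buffer washes, then scintillation counting.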

[5] = biological target: Cannabinoid receptor 2 (Mus musculus) (UniProt P47936); assay: Antagonist/inverse agonist activity at CB2 receptor in mouse BV-2 cells assessed as LPS-induced PGE2 relaese at 10 fold Ki after 16 hrs by ELISA immunoassay in presence of CB2R antagonist SR144528; type: cell-based; in short: as §1
[6] = biological target: Cannabinoid receptor 2 (Mus musculus) (UniProt P47936); settings: BV-2, 10 uM

Sequence of Cannabinoid receptor 1 (P21554 whole entry): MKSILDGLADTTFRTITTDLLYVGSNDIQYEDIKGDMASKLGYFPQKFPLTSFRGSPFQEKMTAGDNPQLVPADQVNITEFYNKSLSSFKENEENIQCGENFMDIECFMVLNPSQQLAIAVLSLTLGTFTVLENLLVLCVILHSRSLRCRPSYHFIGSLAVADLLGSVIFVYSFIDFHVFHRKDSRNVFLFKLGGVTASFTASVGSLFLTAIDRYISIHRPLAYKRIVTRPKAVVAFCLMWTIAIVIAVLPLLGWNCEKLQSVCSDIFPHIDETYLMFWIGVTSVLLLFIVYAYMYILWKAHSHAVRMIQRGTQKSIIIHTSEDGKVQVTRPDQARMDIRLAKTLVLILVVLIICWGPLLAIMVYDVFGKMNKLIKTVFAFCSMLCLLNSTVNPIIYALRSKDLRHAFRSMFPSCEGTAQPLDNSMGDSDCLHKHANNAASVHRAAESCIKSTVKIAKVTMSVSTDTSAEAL
Sequence of Cannabinoid receptor 2 (Mus musculus) (P47936 whole entry): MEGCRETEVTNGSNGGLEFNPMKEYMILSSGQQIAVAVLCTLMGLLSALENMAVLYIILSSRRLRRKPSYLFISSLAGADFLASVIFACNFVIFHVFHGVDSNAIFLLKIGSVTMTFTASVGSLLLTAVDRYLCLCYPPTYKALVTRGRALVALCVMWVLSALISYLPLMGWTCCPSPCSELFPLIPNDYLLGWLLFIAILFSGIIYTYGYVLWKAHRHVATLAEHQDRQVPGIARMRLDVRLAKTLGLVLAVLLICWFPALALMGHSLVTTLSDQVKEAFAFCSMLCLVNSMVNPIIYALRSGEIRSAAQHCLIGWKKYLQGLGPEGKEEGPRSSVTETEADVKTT
T1 sequence (P34972 whole entry): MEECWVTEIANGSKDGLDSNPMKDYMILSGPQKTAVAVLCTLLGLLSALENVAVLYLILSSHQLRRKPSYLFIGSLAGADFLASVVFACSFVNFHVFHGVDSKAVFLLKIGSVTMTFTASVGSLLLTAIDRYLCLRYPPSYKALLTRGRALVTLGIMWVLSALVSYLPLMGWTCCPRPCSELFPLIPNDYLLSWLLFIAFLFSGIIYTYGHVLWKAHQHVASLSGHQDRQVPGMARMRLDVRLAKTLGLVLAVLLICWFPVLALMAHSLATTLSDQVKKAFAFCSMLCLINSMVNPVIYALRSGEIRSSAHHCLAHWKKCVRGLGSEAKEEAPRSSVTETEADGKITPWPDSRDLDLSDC

Structure (SMILES) | Ki (Cannabinoid receptor 2 [1]) [µM] | Ki (Cannabinoid receptor 1) [µM] | other results
Cc1ccc(Cn2cc(CN[C@@H]3C(C)(C)C4CC[C@@]3(C)C4)cc2-c2ccc(Cl)c(C)c2)cc1 | 0.343 | – | –
Cc1ccc(Cn2cc(C(=O)NN3CCCC3)cc2-c2ccc(Cl)c(C)c2)cc1 | > 5 | > 5 | –
Cc1ccc(Cn2cc(C(=O)Nc3cccc4ccccc34)cc2-c2ccc(Cl)c(C)c2)cc1 | > 5 | > 5 | –
Cc1ccc(Cn2cc(C(=O)N3CCCCC3)cc2-c2ccc(Cl)c(C)c2)cc1 | 0.106 | 3.07 | –
Cc1ccc(Cn2cc(C(=O)NC34CC5CC(CC(C5)C3)C4)cc2-c2ccc(Cl)c(C)c2)cc1 | > 5 | > 5 | –
Cc1ccc(Cn2cc(C(=O)N3CCN(c4ccccc4Cl)CC3)cc2-c2ccc(Cl)c(C)c2)cc1 | 1.71 | > 5 | –
Cc1ccc(Cn2cc(C(=O)NN3CCCCCC3)cc2-c2ccc(Cl)c(C)c2)cc1 | 0.575 | > 5 | –
Cc1ccc(Cn2cc(CN3CCN(c4ccc(Cl)c(Cl)c4)CC3)cc2-c2ccc(Cl)c(C)c2)cc1 | > 5 | > 5 | –
Cc1ccc(Cn2cc(C(=O)NCC34CC5CC(CC(C5)C3)C4)cc2-c2ccc(Cl)c(C)c2)cc1 | > 5 | > 5 | –
Cc1ccc(Cn2cc(C(=O)NC3CCCCC3)cc2-c2ccc(Cl)c(C)c2)cc1 | 0.244 | > 5 | –
Cc1ccc(Cn2cc(C(=O)N[C@@H]3CC4CC[C@@]3(C)C4(C)C)cc2-c2ccc(Cl)c(C)c2)cc1 | 0.164 | 0.368 | –
Cc1ccc(Cn2cc(C(=O)N[C@H](C)C3CCCCC3)cc2-c2ccc(Cl)c(C)c2)cc1 | > 5 | > 5 | –
Cc1ccc(Cn2cc(C(=O)N[C@H]3C[C@@H](C)CC[C@@H]3C(C)C)cc2-c2ccc(Cl)c(C)c2)cc1 | 1.1 | > 5 | –
Cc1ccc(Cn2cc(C(=O)NN3CCCCC3)cc2-c2ccc(Cl)c(C)c2)cc1 | > 5 | > 5 | –
Cc1ccc(Cn2cc(C(=O)NC[C@@H]3CCC4C[C@@H]3C4(C)C)cc2-c2ccc(Cl)c(C)c2)cc1 | 0.0722 | > 5 | inhibition [2]: Active; inhibition [3]: Active; IC50 (Cannabinoid receptor 2 [4]): 1.82 µM; inhibition [5]: Active
Cc1ccc(Cn2nc(C(=O)N[C@@H]3C(C)(C)[C@@H]4CC[C@@]3(C)C4)cc2-c2ccc(Cl)c(C)c2)cc1 | – | – | inhibition [6]: Active
Cc1ccc(Cn2nc(C(=O)N[C@@H]3CC4CC[C@@]3(C)C4(C)C)cc2-c2ccc(Cl)c(C)c2)cc1 | 0.0072 | – | –
Cc1ccc(Cn2cc(C(=O)N[C@@H]3C(C)(C)C4CC[C@@]3(C)C4)cc2-c2ccc(Cl)c(C)c2)cc1 | 0.0057 | 1.47 | inhibition [2]: Active; inhibition [3]: Active; IC50 (Cannabinoid receptor 2 [4]): 0.171 µM; inhibition [5]: Active
Cc1ccc(Cn2cc(CN3CCN(c4ccc(Cl)cc4)CC3)cc2-c2ccc(Cl)c(C)c2)cc1 | > 5 | > 5 | –
Cc1ccc(Cn2cc(C(=O)N[C@@H](C)C3CCCCC3)cc2-c2ccc(Cl)c(C)c2)cc1 | 0.492 | – | –
Cc1ccc(Cn2cc(C(=O)N[C@@H]3C[C@@H]4C[C@H]([C@H]3C)C4(C)C)cc2-c2ccc(Cl)c(C)c2)cc1 | > 5 | – | –
